Assay [1] deals with Cyclin-dependent kinase 1/cyclin B1 (Homo sapiens, UniProt P06493). The experiment in a line: Inhibition of CDK1/cyclin B by MESACUP assay. Format: protein-complex assay.
In assay [2] the target is T1, Cyclin-dependent kinase 1/cyclin B1 (Homo sapiens) (UniProt P06493+P14635). The experiment in a line: Inhibition of CDK1/cyclin B at 100 uM. Format: protein-complex assay. The procedure, abridged:
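CDK1/cyclin B complex activity measured in vitro with the MESACUP cdc2 kinase assay kit. Compounds were tested at 100 µM. Activity was expressed as % CDK1 activity relative to untreated control samples, as mean ± SEM, with statistical comparison against control (P < 0.05, P < 0.001).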

Assay [3] is described as follows: Inhibition of CDK1/cyclin E at 50 uM.
Assay [4] has as its target Angiopoietin-1 receptor (Homo sapiens) (UniProt Q02763). The experiment in a line: Inhibition of Tie2 upto 50 uM.
Assay [5] concerns the target Vascular endothelial growth factor receptor 2 (Homo sapiens) (UniProt P35968). The experiment in a line: Inhibition of KDR upto 50 uM.
The nature of assay [6]: Inhibition of FGFR upto 50 uM.
The target in assay [7] is Vascular endothelial growth factor receptor 3 (Homo sapiens) (UniProt P35916). The experiment in a line: Inhibition of Flt4 upto 50 uM.
Chain of Vascular endothelial growth factor receptor 3 (Homo sapiens) (P35916 whole entry): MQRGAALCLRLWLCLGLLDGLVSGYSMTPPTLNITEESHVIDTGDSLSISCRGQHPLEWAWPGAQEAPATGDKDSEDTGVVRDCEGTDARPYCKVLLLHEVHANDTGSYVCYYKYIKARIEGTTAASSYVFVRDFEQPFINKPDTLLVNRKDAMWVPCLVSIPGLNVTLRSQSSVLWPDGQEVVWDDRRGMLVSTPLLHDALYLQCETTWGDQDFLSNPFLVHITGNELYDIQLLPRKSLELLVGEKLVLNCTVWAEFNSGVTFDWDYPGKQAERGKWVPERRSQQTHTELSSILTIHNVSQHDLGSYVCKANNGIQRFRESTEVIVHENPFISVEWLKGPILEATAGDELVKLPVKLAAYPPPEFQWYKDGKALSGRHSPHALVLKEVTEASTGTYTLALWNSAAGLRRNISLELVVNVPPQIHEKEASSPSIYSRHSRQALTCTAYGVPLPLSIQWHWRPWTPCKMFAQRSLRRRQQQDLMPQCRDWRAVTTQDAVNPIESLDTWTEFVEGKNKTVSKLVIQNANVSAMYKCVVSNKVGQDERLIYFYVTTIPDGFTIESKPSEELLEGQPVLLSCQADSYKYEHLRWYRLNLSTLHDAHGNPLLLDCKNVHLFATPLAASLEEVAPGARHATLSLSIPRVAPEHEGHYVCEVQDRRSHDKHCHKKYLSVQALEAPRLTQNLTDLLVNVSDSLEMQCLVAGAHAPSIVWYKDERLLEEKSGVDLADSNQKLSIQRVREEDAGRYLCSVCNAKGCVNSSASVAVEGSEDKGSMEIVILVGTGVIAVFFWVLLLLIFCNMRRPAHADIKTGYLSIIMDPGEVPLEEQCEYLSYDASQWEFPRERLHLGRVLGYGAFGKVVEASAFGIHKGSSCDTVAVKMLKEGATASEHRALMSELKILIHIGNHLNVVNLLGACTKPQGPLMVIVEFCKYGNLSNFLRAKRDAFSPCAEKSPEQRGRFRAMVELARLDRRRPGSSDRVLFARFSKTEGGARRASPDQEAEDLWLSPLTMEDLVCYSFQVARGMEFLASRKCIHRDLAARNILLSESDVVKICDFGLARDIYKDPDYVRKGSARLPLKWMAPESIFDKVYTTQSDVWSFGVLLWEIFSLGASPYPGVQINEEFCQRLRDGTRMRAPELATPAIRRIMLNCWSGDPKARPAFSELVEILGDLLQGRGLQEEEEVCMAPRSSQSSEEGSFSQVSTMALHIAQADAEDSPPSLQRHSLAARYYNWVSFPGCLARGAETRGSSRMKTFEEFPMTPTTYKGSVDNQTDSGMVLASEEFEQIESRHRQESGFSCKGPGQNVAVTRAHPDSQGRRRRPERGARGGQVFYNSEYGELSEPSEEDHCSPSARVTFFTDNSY
For assay [8], the target named is T1, Cyclin-dependent kinase 1/cyclin B1 (Homo sapiens). The experiment in a line: Inhibition of CDK1/cyclin B at 30 uM. It counts as protein-complex assay.
Assay [9] has as its target Epidermal growth factor receptor (Homo sapiens) (UniProt P00533). Briefly: Inhibition of EGFR upto 50 uM.
Assay [10] can be described thus: Inhibition of IGFR upto 50 uM.
A short description of assay [11]: Inhibition of CDK1/cyclin A at 50 uM.

Active and inactive are the calls of the source. No cut-off for these calls is given here. Bounds are passed on as bounds.

Chain of Cyclin-dependent kinase 1/cyclin B1 (P06493 whole entry): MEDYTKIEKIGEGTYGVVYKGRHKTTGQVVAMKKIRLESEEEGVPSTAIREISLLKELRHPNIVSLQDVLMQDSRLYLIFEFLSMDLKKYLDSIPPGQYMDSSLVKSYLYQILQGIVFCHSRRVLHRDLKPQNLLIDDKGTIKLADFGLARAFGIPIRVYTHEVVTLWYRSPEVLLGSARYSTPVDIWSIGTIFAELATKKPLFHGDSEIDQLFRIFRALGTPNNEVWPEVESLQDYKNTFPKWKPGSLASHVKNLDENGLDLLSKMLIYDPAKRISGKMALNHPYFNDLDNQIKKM
Chain of Cyclin-dependent kinase 1/cyclin B1 (P14635 whole entry, further chain): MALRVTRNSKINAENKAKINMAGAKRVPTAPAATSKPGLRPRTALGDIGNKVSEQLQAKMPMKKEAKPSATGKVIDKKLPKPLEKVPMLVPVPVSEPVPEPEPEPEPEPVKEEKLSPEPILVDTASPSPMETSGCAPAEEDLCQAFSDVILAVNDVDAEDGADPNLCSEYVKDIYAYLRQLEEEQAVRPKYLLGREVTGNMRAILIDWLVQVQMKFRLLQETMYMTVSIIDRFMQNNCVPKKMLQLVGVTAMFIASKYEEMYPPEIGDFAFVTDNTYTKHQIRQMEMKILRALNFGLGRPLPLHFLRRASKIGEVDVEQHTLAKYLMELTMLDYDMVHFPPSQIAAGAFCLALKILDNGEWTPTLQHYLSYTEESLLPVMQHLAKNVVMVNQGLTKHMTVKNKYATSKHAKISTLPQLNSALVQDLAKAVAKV
T1 sequence (P06493 whole entry, looked up): as the sequence (P06493 whole entry) above
T1 sequence (P14635 whole entry, looked up): as the sequence (P14635 whole entry, further chain) above
Chain of Angiopoietin-1 receptor (Homo sapiens) (Q02763 whole entry): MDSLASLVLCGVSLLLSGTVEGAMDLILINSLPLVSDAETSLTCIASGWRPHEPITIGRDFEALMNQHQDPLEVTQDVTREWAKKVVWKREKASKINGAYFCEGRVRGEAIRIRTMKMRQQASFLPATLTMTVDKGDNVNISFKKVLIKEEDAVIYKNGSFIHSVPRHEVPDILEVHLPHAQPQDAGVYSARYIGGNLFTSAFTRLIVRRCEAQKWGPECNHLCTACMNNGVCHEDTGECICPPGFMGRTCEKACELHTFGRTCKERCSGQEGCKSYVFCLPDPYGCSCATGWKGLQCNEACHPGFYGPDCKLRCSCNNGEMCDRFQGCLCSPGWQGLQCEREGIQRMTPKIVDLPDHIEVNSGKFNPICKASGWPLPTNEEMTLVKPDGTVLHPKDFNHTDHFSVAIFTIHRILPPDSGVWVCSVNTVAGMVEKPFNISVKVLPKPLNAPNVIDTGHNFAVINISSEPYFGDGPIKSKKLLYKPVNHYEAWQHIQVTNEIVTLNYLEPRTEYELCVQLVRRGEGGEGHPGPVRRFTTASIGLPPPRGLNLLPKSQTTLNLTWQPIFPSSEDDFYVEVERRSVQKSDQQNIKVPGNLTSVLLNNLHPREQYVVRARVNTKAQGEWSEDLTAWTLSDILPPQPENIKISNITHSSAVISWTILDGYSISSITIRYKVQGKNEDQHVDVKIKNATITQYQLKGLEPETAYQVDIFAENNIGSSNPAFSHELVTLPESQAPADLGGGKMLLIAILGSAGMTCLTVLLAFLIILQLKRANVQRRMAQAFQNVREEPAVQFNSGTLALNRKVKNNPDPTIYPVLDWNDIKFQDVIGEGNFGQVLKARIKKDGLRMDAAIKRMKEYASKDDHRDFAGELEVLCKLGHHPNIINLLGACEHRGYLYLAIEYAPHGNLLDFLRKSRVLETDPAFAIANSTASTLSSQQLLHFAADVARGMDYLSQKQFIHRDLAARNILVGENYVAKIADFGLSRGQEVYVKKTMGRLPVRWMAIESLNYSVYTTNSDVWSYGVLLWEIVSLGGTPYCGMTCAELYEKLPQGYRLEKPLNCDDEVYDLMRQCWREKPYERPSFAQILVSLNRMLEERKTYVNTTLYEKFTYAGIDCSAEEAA
Chain of Epidermal growth factor receptor (Homo sapiens) (P00533 whole entry): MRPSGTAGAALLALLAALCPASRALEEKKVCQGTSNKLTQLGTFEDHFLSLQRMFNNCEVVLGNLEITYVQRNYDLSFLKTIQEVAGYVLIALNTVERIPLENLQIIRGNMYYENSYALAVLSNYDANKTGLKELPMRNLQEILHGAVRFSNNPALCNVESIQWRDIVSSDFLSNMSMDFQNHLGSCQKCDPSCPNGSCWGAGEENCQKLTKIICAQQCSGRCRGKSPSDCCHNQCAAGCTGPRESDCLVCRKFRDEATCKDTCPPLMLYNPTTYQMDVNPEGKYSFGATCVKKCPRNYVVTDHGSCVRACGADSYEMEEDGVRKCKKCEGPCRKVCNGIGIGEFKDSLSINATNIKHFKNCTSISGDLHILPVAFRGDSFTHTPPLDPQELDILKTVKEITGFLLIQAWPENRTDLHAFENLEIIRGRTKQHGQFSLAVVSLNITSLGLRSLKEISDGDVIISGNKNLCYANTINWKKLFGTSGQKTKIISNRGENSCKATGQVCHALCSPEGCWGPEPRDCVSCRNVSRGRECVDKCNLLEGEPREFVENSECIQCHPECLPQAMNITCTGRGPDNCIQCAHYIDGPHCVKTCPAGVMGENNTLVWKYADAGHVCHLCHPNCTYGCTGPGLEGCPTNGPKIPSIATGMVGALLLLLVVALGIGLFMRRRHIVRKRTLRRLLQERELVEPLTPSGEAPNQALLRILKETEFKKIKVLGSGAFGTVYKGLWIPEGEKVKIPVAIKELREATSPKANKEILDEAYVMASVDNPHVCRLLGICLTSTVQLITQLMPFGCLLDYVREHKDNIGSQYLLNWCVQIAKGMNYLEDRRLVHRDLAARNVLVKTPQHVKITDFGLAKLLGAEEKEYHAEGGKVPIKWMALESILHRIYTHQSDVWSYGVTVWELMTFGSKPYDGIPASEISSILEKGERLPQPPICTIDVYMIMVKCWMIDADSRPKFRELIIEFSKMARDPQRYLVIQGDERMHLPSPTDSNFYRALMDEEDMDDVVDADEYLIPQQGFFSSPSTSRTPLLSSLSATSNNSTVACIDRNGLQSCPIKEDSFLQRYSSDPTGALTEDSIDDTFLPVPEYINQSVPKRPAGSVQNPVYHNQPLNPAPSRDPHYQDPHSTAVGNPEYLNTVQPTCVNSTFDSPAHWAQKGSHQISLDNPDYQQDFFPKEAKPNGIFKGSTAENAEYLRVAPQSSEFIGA

In general, IC50 refers to the concentration at which inhibition is half-maximal. The low end stands for greater potency, the high end for weaker potency. `CCOC(=O)c1cc2ccc3c4ccc(Cl)cc4[nH]c3c2[nH]1` registered an IC50 in assay [1] of more than 100 µM.

`CCOC(=O)c1cc2ccc3c([nH]c4cccc(Cl)c43)c2[nH]1`: in assay [1], the IC50 is more than 100 µM.

For `CCOC(=O)c1cc2ccc3c4cc(Cl)ccc4[nH]c3c2[nH]1`, in [1], the IC50 is more than 100 µM.

`CCOC(=O)c1cc2ccc3c4cc(C)ccc4[nH]c3c2[nH]1` had an IC50 in [1] of more than 100 µM.

As usually defined, the inhibition is the share of the control response that was lost under treatment. With `CCOC(=O)c1cc2ccc3c4cccc(Cl)c4[nH]c3c2[nH]1`, the inhibition in assay [2] was found to be 90%; in [8] it was 50%. For the same molecule, in assay [1], the IC50 was found to be 15 µM. Also, the outcome in assay [3], in assay [4], in assay [5], in [6], in assay [7] and in assay [9] was inactive. Further, the result in [10] and in assay [11] was inactive.

`CCOC(=O)c1cc2ccc3c4cc(OC)ccc4[nH]c3c2[nH]1`: in assay [1], the IC50 was more than 100 µM.

`CCOC(=O)c1cc2ccc3c4ccccc4[nH]c3c2[nH]1`: the IC50 in [1] was more than 100 µM.

Source of the values: ChEMBL document CHEMBL1141588, “Pyrrolo[2,3-a]carbazoles as potential cyclin dependent kinase 1 (CDK1) Inhibitors. Synthesis, biological evaluation, and binding mode through docking simulations” (J Med Chem, 2008).
